# Measured values published in ChEMBL document CHEMBL4616594, “Virtual screening identification and chemical optimization of substituted 2-arylbenzimidazoles as new non-zinc-binding MMP-2 inhibitors” (Bioorg Med Chem, 2020).
# Assays:
# [1] = target: Matrix metalloproteinase-9 (Homo sapiens, UniProt P14780); test: (§1) Inhibition of recombinant human MMP9 catalytic domain (Phe107 to Pro449 residues) expressed in Escherichia coli cells using Mca-Pro-Leu-Gly-Leu-Dpa-Ala-Arg-NH2/TQ3-GABA-Pro-Cha-Abu-Smc-His-Ala-Dab(6'-TAMRA)-Ala-Lys-NH2 as fluorogenic substrate preincubated for 15 mins followed by substrate addition measured after 2 to 4 hrs by fluorometric assay
# Sequence of Matrix metalloproteinase-9 (P14780 whole entry, the tested form may be a part): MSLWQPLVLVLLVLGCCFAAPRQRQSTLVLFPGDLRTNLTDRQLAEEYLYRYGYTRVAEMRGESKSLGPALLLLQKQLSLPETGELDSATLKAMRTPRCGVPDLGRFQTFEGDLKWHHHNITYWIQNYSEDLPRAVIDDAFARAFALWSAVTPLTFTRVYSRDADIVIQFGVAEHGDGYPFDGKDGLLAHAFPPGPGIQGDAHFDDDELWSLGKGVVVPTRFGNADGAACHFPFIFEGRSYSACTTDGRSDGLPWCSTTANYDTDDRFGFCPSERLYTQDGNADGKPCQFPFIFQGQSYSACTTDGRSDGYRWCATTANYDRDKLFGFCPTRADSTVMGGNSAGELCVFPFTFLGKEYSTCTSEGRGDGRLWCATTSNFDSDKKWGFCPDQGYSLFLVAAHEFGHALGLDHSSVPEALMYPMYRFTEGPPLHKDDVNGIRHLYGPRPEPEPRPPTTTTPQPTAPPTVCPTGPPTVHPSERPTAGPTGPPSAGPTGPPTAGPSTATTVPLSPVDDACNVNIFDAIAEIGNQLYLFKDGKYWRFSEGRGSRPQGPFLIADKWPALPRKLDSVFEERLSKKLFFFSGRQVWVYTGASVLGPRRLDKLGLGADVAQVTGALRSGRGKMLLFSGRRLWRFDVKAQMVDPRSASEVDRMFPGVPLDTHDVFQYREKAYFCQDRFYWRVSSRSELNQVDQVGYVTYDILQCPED
# Summary of the method: (§2)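 Commercial catalytic domain in Tris·HCl 50 mM pH 7.5, NaCl 150 mM, CaCl₂ 1 mM, ZnCl₂ 1 µM, 0.05% Brij-35, 1% DMSO. Inhibitor was tested at six concentrations (1 nM–100 µM), diluted from 10 mM DMSO stocks, and pre-incubated with enzyme for 15 min at room temperature. OmniMMP substrate (2.5 µM final) or OmniMMP RED substrate (1 µM final) was then added and incubated 2–4 h at 37°C. Fluorescence read at ex 340/em 405 or ex 545/em 572. Percent inhibition calculated versus no-inhibitor wells. Run in triplicate; IC50 given as mean ± SEM of ≥2 independent experiments.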
# Neutrophil collagenase = Neutrophil collagenase (Homo sapiens, UniProt P22894); test: as §1, with “MMP8” for “MMP9”, “(Phe99” for “(Phe107”, “Gln269” for “Pro449”; summary of the method: as §2
# Sequence of Neutrophil collagenase (P22894 whole entry): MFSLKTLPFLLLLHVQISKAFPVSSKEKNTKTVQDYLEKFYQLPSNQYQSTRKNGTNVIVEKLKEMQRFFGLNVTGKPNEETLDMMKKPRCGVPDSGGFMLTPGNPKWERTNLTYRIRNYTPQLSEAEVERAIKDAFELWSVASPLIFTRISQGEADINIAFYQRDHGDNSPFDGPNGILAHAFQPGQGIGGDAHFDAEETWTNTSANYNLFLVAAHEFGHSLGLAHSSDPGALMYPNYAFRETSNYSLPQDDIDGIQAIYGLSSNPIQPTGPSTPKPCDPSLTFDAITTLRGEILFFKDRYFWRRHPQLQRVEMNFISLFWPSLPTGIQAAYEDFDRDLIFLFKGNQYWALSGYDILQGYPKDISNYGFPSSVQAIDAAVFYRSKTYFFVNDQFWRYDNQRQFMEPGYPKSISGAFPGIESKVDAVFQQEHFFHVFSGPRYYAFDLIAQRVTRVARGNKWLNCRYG
# Collagenase 3 = Collagenase 3 (Homo sapiens, UniProt P45452); test: as §1, with “MMP13” for “MMP9”, “(Tyr104” for “(Phe107”, “Asn274” for “Pro449”
# [2] = target: 72 kDa type IV collagenase (Homo sapiens, UniProt P08253); test: as §1, with “MMP2” for “MMP9”, “(Tyr110” for “(Phe107”, “Asp452” for “Pro449”, “yeast” for “Escherichia coli”, “analysis” for “assay”; assay type: biochemical; summary of the method: as §2
# Sequence of 72 kDa type IV collagenase (P08253 whole entry): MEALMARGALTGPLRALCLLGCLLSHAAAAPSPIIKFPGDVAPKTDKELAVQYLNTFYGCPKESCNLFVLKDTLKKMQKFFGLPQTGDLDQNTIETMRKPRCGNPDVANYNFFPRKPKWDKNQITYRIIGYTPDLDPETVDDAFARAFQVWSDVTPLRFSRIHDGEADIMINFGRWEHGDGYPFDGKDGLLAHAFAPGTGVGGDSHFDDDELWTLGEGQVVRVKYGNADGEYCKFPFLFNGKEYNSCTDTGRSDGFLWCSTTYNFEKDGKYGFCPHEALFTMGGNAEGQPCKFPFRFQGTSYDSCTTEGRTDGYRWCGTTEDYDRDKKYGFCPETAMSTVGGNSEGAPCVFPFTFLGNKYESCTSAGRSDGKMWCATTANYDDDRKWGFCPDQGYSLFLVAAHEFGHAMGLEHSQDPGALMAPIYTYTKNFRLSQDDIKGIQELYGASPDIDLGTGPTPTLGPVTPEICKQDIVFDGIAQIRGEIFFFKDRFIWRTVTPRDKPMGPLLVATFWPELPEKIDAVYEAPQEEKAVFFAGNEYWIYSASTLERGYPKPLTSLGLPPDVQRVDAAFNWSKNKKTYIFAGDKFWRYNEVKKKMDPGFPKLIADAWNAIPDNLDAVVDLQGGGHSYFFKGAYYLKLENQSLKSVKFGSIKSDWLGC
SMILES,IC50 [1] [µM],IC50 (Neutrophil collagenase) [µM],IC50 (Collagenase 3) [µM],IC50 [2] [µM]
O=[N+]([O-])c1ccc(-c2nc3cc([N+](=O)[O-])ccc3[nH]2)cc1,23.3,25,12,4.2
O=C(Nc1cccc(-c2nc3ccccc3[nH]2)c1)c1ccccc1,57,46,35,11.9
O=C(Nc1ccc(-c2nc3ccccc3s2)cc1)c1ccccc1,42,38,21,16.4
O=C(CCc1ccccc1)Nc1cccc(-c2nc3ccccc3[nH]2)c1,68,41.9,> 100,87
O=C(CCCc1ccccc1)Nc1ccc(-c2nc3ccccc3[nH]2)cc1,> 100,> 100,50,96
Cc1ccc2nc(-c3cccc(C(=O)NCCc4ccccc4)c3)[nH]c2c1,37.7,40,> 100,45
O=C(Nc1nc2ccc(Cl)cc2s1)c1ccc([N+](=O)[O-])cc1,> 100,> 100,20,> 100
COc1ccc(/C=C/C(=O)Nc2cccc(-c3nc4ccccc4[nH]3)c2)cc1,> 100,> 100,52,48
Cc1cccc2nc(-c3cccc(NC(=O)CCc4ccccc4)c3)[nH]c12,60,29,> 100,64
O=C(CCCc1ccccc1)Nc1ccc(-c2nc3ccc(Br)cc3[nH]2)cc1,58,67,22.2,31
O=C(CCCc1ccccc1)Nc1cccc(-c2nc3ccccc3[nH]2)c1,43,34.6,81.2,47
Cc1ccc2nc(-c3ccc(NC(=O)CCc4ccccc4)cc3)[nH]c2c1,60,77,17.9,25.3
Cc1ccc2nc(-c3cccc(NC(=O)CN(C)Cc4ccccn4)c3)[nH]c2c1,> 100,> 100,93,72
O=C(Nc1nc2ccccc2s1)c1ccc([N+](=O)[O-])cc1,> 100,> 100,> 100,> 100
O=C(Nc1ccc(-c2nc3ccccc3[nH]2)cc1)c1ccc(Br)cc1,41,55,10.9,9.4
Cc1cccc2nc(-c3cccc(NC(=O)CCCc4ccccc4)c3)[nH]c12,38.6,40.9,91,60
O=[N+]([O-])c1cccc(-c2nc3ccc(Br)cc3[nH]2)c1,> 100,> 100,47,> 100
Brc1ccc2nc(-c3ccccc3)[nH]c2c1,> 100,> 100,> 100,> 100
O=[N+]([O-])c1ccc(-c2nc3ccccc3[nH]2)cc1,56.5,64,> 100,82
Nc1ccc(-c2nc3ccccc3s2)cc1,79,88,> 100,> 100

# Other lines, results leading:
IC50 [1] [µM],IC50 (Neutrophil collagenase) [µM],IC50 (Collagenase 3) [µM],IC50 [2] [µM],SMILES
36,43.2,94,65.4,O=S(=O)(Nc1cccc(-c2nc3ccccc3[nH]2)c1)c1ccccc1
36,46,7.3,5.8,O=[N+]([O-])c1ccc(-c2nc3ccccc3o2)cc1
16,28,7.5,6.5,O=C(Nc1ccc(-c2nc3ccccc3[nH]2)cc1)c1ccccc1
26.6,32,> 100,31,Cc1ccc2nc(-c3cccc(NC(=O)CCc4ccccc4)c3)[nH]c2c1
14.5,12.5,73,16,O=C(CCc1ccccc1)Nc1cccc(-c2nc3ccc(Br)cc3[nH]2)c1
6.4,7.9,3.9,3.1,O=C(Nc1ccc(-c2nc3ccc(Br)cc3[nH]2)cc1)c1ccc([N+](=O)[O-])cc1
10,10,10.5,8.8,O=[N+]([O-])c1ccc(-c2nc3ccc(Br)cc3[nH]2)cc1
20.7,26.3,19,9,COC(=O)c1ccc(-c2nc3ccc(Br)cc3[nH]2)cc1
28.4,45.3,6.5,8.6,Cc1ccc2nc(-c3ccc(NC(=O)c4ccccc4)cc3)[nH]c2c1
11.5,8,6.5,7,O=C(CCc1ccccc1)Nc1ccc(-c2nc3ccc(Br)cc3[nH]2)cc1
14.5,20.9,2.2,3.9,Cc1ccc2nc(-c3ccc(NC(=O)c4cccc([N+](=O)[O-])c4)cc3)[nH]c2c1
20,14.7,11,15.9,Cc1ccc2oc(-c3ccc(NC(=O)c4ccc([N+](=O)[O-])cc4)cc3)nc2c1
32,50,3.9,6.42,O=C(Nc1ccc(-c2nc3ccc(Br)cc3[nH]2)cc1)c1ccccc1
22,23,6.1,6.5,Cc1ccc2nc(-c3ccc([N+](=O)[O-])cc3)[nH]c2c1
36.6,27,15.5,14,Cc1ccc2nc(-c3cccc([N+](=O)[O-])c3)[nH]c2c1
21.7,26,21,10,Nc1ccc(-c2nc3ccc(Br)cc3[nH]2)cc1
32,27,33,31,O=[N+]([O-])c1ccc(-c2nc3ccccc3[nH]2)o1
10.7,25.5,1.8,3.3,Cc1ccc2nc(-c3ccc(NC(=O)c4ccc([N+](=O)[O-])cc4)cc3)[nH]c2c1
29,64,15.2,19,O=C(CCc1ccccc1)Nc1ccc(-c2nc3ccccc3[nH]2)cc1
27,35,43,31.5,O=C(O)c1ccc(-c2nc3ccc(Br)cc3[nH]2)cc1
18,29,9.4,9,Cc1ccc2nc(-c3ccc([N+](=O)[O-])cc3)oc2c1
11.5,10.5,7.5,6.5,O=[N+]([O-])c1ccc(-c2nc3ccccc3s2)cc1
14.9,16.4,8.8,9.7,Cc1ccc2oc(-c3ccc([N+](=O)[O-])cc3)nc2c1
